Laboratory results from publication PMC6663923 (Acta Pharmaceutica Sinica. B, 2019).
Where two headings read alike, the source gives them in different places.

Legend:
recombinant LSD1 [1] = target: T1, recombinant LSD1 (Homo sapiens, UniProt O60341); assay: LSD1 enzymatic assay; format: biochemical
recombinant LSD1 [2] = target: T1, recombinant LSD1; assay: Reversibility analysis; format: biochemical; details: 80-fold dilution
How it was run: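 Recombinant LSD1 (2.5 μg) was preincubated for 1 h with the test compound (312.5 μmol/L), a reference inhibitor (600 μmol/L) or DMSO. Aliquots were then diluted 80-fold into HRP-coupled assay solution containing substrate and coupling reagents, and residual demethylase activity was measured.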

glioma stem cells (GSCs) = details: cited from earlier work

For CCCSc1nc(Sc2nc3ccccc3s2)c2nnn(CCOCCO)c2n1 [Compound 8l], the “LSD1 inhibitory effect (in words)” value (recombinant LSD1 [1]; recombinant LSD1) was “moderate inhibitory effect”.

For C#CCSc1nc(Sc2nnnn2-c2ccccc2)c2nnn(Cc3ccc(C(C)C)cc3)c2n1 [Compound 15x], the IC50 (recombinant LSD1 [1]; read-out: LSD1 IC50, recombinant LSD1) was 0.055 µM.

In the case of C#CCSc1nc(Sc2nnnn2-c2ccccc2)c2nnn(Cc3ccc(OC)cc3)c2n1 [Compound 15y], the IC50 (recombinant LSD1 [1]; LSD1 IC50, recombinant LSD1) is reported as 0.14 µM.

Compound OCCNc1cc(Sc2nnnn2-c2ccccc2)nc(SCc2ccccc2)n1 [Compound 22b, 2-((2-(Benzylthio)-6-((1-phenyl-1H-tetrazol-5-yl)thio)pyrimidin-4-yl)amino)ethan-1-ol] has an IC50 (recombinant LSD1 [1]; LSD1 IC50, recombinant LSD1) of over 10 µM.

In the case of O=C(O)c1ccc(CN2CCC(CN[C@@H]3C[C@H]3c3ccccc3)CC2)cc1 [GSK2879552], the “reversibility of LSD1 inhibition (in words)” value (recombinant LSD1 [2]) is reported as “failed to recover the activity of LSD1”.

In the case of NC1CC1c1cccc(OCC[C@H](NC(=O)c2ccccc2)C(=O)NCc2ccccc2)c1 (stereo partly drawn) [NCL-1], the “cell viability of GSCs (in words)” value (glioma stem cells (GSCs)) is listed as “significantly reduced the cell viability”.
